# Bioassay records: PubChem, several laboratories
# This is a sample that favours compounds with a hit; in the whole collection about 1.1% have one here.
# Rad51 HR inh = Rad51 (human) homologous recombination inhibition | Q06609 | hRad51 DNA strand exchange, fluorescence dequenching | inhibition, % at 10 µM | hit rate 0.085% among 200,000 | AID 1385;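 active = inhibition above 40% at the single screening dose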;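 note: 0% = DMSO control wells and 100% = blanks with heterologous ssDNA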
#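 Test system: preformed human Rad51 ssDNA filaments. Compound dosing: single dose, 10 µM final compound. Incubation: filaments 15 min 37 °C, then compound 30 min. Technique: FRET fluorescence dequenching, excitation 485 nm, emission 520 nm. Read-out basis: percent inhibition from fluorescence, normalised to plate control and blank means. Benchmarks: plate controls and plate blanks.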
# HMGR II inh = inhibitors of class II HMG-CoA reductase from Enterococcus faecalis; purified E. faecalis HMGR, NADPH absorbance 340 nm kinetic; inhibition, % at 10 µM; hit rate 0.41% among 190,000; AID 1066;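 active = inhibition above a set limit, the median over all tested compounds plus 3 SD, cut at about 9.5% in these data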;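 note: enzyme runs in reverse so mevalonate oxidation gives rising NADPH absorbance; 0% = complete reaction with DMSO and 100% = background rate lacking mevalonate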
# PMI act hi M6P = increases human PMI activity with near-saturating mannose 6-phosphate; coupled PMI enzyme assay, resazurin fluorescence, 20 min; stronger effect = higher value; 1 = untreated enzyme, 0 = substrate-free blank; activation factor at 20 µM; hit rate 0.34% among 190,000; AID 1216;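 active = activation factor of 2 or more at 20 µM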
#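 test system = human PMI in coupled enzyme assay | medium = HEPES-buffered pH 7.4 with magnesium and detergent | also added = 1.0 mM mannose-6-phosphate substrate with 0.22 mM NADP+ | compound = 20 µM single dose | times = 20 min incubation at room temperature | measured by = resorufin fluorescence (Ex 544/Em 590 nm) from resazurin via diaphorase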
# PMI act = increases human mannose-6-phosphate isomerase activity; P34949; purified human PMI, coupled resazurin fluorescence, 20 min; stronger effect = higher value; 1 = vehicle control, 0 substrate-free wells; activation factor at 20 µM; hit rate 0.005% among 190,000; AID 1214;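 active = activation factor of 2 or more at 20 µM, relative to plate controls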
# m-calpain inh = inhibitors of pig calpain II | purified calpain II, fluorogenic peptide substrate, 30 min | inhibition, % at 16 µM | hit rate 0.37% among 220,000 | AID 1236;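 active = inhibition above about 50%, limit read from the data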
# The depositor's hits bear a star; . = no result given.
SMILES,Rad51 HR inh,HMGR II inh,PMI act hi M6P,PMI act,m-calpain inh
CCC(=O)Nc1ccc(-c2nnc(SCC(=O)NCC3CCCO3)n2C)cc1 (stereo not given),0.9,-1.8,0.9,0.9,-0.1
CCC1=C[C@H]2CN(C1)Cc1c([nH]c3ccccc13)[C@@](C(=O)OC)(c1cc3c(cc1OC)N(C)[C@H]1[C@@](O)(C(=O)OC)[C@H](OC(C)=O)[C@]4(CC)C=CCN5CC[C@]31[C@@H]54)C2,5.6,.,.,.,.
CC(C)(C)N1NC2(CCCCC2)NC1=S,1.7,-3.3,2.1*,1.5,29.5
CC/C(=C/c1sc2ccccc2[n+]1CC)SC,-9.5,-5.6,2*,1.7,16.4
CC(OC(=O)c1ccccc1Nc1ccc(SC(F)F)cc1)C(N)=O (stereo not given),-9.7,-7.4,0.8,0.9,68.2*
Cc1ccccc1C(=O)/C(C#N)=N/Nc1c(C)n(C)n(-c2ccccc2)c1=O,.,-0.6,1.9,1.3,10.6
Cc1ccc(C2(C)NC(=O)N(CC(=O)Nc3c(C)n(C)n(-c4ccccc4)c3=O)C2=O)cc1 (stereo not given),-5.8,12.6*,0.9,1,-15.0
